The target in assay [1] is T1, Signal transducer and activator of transcription 3 (Homo sapiens, UniProt P40763). Kind of assay: Inhibition of IL-6 induced STAT3 transcriptional activity in human HEK-Blue IL-6 cells assessed as secreted embryonic alkaline phosphatase reporter gene expression by microplate reader. The method in brief:
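HEK-Blue IL-6 reporter cells were treated for 20 h, and STAT3 pathway activity was quantified from secreted SEAP using a detection reagent. […] Values are averages of three independent experiments.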
(In a reporter assay the amount or activity of a reporter protein is the signal.)

For assay [2], the target named is T1, Signal transducer and activator of transcription 3. Description: Inhibition of IL-6 induced STAT3 transcriptional activity in human HEK-Blue IL-6 cells assessed as secreted embryonic alkaline phosphatase reporter gene expression measured after 20 hrs by microplate reader. In a few lines: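 HEK-Blue IL-6 reporter cells were treated for 20 h. IL-6/JAK/STAT3 pathway activity was quantified from secreted SEAP using a detection reagent, with parallel MTT viability. Values are averages of three independent experiments.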

T1 sequence (P40763 whole entry): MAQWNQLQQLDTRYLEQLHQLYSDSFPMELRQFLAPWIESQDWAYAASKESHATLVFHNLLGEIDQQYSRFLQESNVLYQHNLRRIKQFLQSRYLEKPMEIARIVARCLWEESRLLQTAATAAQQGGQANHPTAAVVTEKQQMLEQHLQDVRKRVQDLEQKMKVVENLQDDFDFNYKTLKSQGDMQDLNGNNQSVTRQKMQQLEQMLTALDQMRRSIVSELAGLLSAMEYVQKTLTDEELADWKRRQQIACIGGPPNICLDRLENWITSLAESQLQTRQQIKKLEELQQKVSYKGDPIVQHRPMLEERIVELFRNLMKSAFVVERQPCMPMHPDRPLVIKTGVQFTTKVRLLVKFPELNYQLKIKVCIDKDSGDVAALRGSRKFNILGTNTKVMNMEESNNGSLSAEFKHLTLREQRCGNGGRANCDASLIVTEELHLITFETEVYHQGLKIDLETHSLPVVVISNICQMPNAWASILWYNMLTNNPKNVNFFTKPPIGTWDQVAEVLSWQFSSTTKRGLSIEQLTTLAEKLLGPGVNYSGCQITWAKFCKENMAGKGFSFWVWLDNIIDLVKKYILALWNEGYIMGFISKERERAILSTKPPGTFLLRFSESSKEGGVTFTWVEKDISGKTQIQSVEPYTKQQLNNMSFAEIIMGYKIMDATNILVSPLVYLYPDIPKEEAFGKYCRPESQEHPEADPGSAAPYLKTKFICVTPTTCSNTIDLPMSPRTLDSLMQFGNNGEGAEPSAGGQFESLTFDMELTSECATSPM

Usually IC50 stands for the concentration that inhibits the measured activity by half. On to `C[C@H](NC(=O)/C(C#N)=C/c1cccc(Br)n1)c1ccccc1` [Wp 1066], for which the IC50 in assay [1] was 1.79 µM; in assay [2] it was 2.5 µM.
Turning to `CC(=O)Oc1ccccc1C(=O)Nc1ncc([N+](=O)[O-])s1` [Alinia], the IC50 turned out to be 9.98 µM in assay [1] and 9.8 µM in assay [2].
